Laboratory results as given in ChEMBL document CHEMBL2146397, “The Substrate-Activity-Screening methodology applied to receptor tyrosine kinases: a proof-of-concept study” (Eur J Med Chem, 2012).
Square brackets hold non-standard residues; d marks the D form. Peptide text beside a SMILES is read from it. * marks the point of attachment. Trp(6-Cl) = N[C@@H](Cc1c[nH]c2cc(Cl)ccc12)C(=O)O; Phe(4-Cl) = N[C@@H](Cc1ccc(Cl)cc1)C(=O)O; X2 = O=C(O)[C@H]1CCCC[C@@H]1C(=O)*; 3Pal = N[C@@H](Cc1cccnc1)C(=O)O

Target: Insulin-like growth factor 1 receptor (Homo sapiens, UniProt P08069)
Assay: Activity at pre-activated human GST-His6-tagged IGF-1R expressed in Sf9 cells assessed as initial phosphorylation rate at 10 uM measured every 2 mins for 60 mins by Michaelis-Menten constant based ADP Quest assay
Procedure, shortened: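 Reaction buffer was the same plus 0.1 mg/mL BSA, with kinase, peptide substrate and detection reagents. Started with ATP; fluorescence read every 2 min for 60 min; 3 independent experiments.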

Sequence of Insulin-like growth factor 1 receptor (P08069 31-736 limits assumed): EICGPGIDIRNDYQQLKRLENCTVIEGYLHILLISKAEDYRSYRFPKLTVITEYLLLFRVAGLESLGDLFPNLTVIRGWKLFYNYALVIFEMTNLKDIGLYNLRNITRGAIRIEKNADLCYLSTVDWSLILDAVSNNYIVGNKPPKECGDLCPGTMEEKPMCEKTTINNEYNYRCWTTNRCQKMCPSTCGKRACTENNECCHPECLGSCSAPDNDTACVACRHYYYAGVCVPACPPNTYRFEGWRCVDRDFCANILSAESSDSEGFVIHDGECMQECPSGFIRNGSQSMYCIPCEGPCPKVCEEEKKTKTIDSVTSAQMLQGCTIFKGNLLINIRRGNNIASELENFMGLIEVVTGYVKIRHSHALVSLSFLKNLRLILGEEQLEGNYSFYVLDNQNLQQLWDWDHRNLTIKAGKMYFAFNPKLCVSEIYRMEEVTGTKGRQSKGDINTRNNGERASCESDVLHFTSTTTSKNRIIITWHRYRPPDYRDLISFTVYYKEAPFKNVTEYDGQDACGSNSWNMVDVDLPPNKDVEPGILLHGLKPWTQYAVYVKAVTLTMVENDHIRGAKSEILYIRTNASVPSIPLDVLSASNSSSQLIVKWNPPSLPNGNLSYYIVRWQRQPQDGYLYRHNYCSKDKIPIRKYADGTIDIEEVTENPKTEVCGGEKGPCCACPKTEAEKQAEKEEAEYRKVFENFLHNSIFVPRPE
Sequence of Insulin-like growth factor 1 receptor (P08069 741-1367 limits assumed): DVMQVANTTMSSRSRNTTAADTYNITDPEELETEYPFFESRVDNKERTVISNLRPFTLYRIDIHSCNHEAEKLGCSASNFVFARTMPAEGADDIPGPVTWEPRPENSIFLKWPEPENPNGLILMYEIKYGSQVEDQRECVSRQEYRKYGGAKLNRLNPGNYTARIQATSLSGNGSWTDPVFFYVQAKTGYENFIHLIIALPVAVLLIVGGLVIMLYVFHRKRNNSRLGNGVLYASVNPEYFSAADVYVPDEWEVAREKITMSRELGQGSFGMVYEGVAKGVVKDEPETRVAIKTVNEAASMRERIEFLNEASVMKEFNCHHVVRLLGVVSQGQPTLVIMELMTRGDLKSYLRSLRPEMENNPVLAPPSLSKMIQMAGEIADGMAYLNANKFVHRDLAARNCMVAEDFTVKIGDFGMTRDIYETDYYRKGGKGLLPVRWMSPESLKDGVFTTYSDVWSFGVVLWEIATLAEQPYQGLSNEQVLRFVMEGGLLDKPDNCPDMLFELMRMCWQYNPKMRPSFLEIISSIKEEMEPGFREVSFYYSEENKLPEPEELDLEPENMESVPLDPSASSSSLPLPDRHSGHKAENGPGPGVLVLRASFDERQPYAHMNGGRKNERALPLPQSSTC

`CNC(=O)[C@H](Cc1c[nH]c2ccccc12)NC(=O)[C@H](CCC(=O)O)NC(=O)[C@H](Cc1ccccc1)NC(=O)[C@H](Cc1ccc(O)cc1)NC(=O)C1CCC1C(=O)O` (stereo not given in full) (HELM PEPTIDE1{[O=C(O)C1CCC1C(=O)[*:2]].Y.F.E.W.[CN[*:1]]}$$$$V2.0) gave an Activity of 4.3 nM/s.

Molecule `CNC(=O)[C@H](Cc1c[nH]c2cc(Cl)ccc12)NC(=O)CNC(=O)[C@H](Cc1ccccc1)NC(=O)[C@H](Cc1ccc(O)cc1)NC(=O)[C@H](CC(=O)O)NC(C)=O` (HELM PEPTIDE1{[ac].D.Y.F.G.[O=C([C@H](Cc1c[nH]c2cc(Cl)ccc12)N[*:1])[*:2]].[CN[*:1]]}$$$$V2.0) has an Activity of 2.1 nM/s.

`CNC(=O)[C@H](Cc1ccc(Cl)cc1)NC(=O)CNC(=O)[C@H](Cc1ccccc1)NC(=O)[C@H](Cc1ccc(O)cc1)NC(=O)[C@H](CC(=O)O)NC(C)=O` (HELM PEPTIDE1{[ac].D.Y.F.G.[O=C([C@H](Cc1ccc(Cl)cc1)N[*:1])[*:2]].[CN[*:1]]}$$$$V2.0) showed an Activity of 0.47 nM/s.

With `CNC(=O)[C@H](Cc1c[nH]c2cc(Cl)ccc12)NC(=O)[C@H](CCC(=O)O)NC(=O)[C@H](Cc1ccccc1)NC(=O)[C@H](Cc1ccc(O)cc1)NC(=O)[C@H]1CCCC[C@@H]1C(=O)O` (X2-YFE[Trp(6-Cl)]-NHMe) the Activity was 7.5 nM/s.

Work on `CNC(=O)[C@H](Cc1ccc(Cl)cc1)NC(=O)[C@H](CCC(=O)O)NC(=O)[C@H](Cc1ccccc1)NC(=O)[C@H](Cc1ccc(O)cc1)NC(=O)[C@H](CC(=O)O)NC(C)=O` (HELM PEPTIDE1{[ac].D.Y.F.E.[O=C([C@H](Cc1ccc(Cl)cc1)N[*:1])[*:2]].[CN[*:1]]}$$$$V2.0) yielded an Activity of 2.6 nM/s.

With `CNC(=O)[C@H](Cc1ccccc1)NC(=O)[C@H](CCC(=O)O)NC(=O)[C@H](Cc1ccccc1)NC(=O)[C@H](Cc1ccc(O)cc1)NC(=O)[C@H](CC(=O)O)NC(C)=O` (HELM PEPTIDE1{[ac].D.Y.F.E.F.[CN[*:1]]}$$$$V2.0) the Activity was 1.7 nM/s.

For `CNC(=O)[C@H](Cc1ccccc1)NC(=O)[C@H](CCC(=O)O)NC(=O)[C@H](Cc1ccccc1)NC(=O)[C@H](Cc1ccc(O)cc1)NC(=O)[C@@H]1CCCC[C@@H]1C(=O)O` (HELM PEPTIDE1{[O=C(O)[C@H]1CCCC[C@H]1C(=O)[*:2]].Y.F.E.F.[CN[*:1]]}$$$$V2.0), the Activity was 1.1 nM/s.

`CNC(=O)[C@H](Cc1ccc(Cl)cc1)NC(=O)[C@H](CCC(=O)O)NC(=O)[C@H](Cc1ccccc1)NC(=O)[C@H](Cc1ccc(O)cc1)NC(=O)[C@H]1CCCC[C@@H]1C(=O)O` (X2-YFE[Phe(4-Cl)]-NHMe) gave an Activity of 4 nM/s.

`CNC(=O)[C@H](Cc1c[nH]c2ccccc12)NC(=O)[C@H](CCC(=O)O)NC(=O)[C@H](Cc1ccccc1)NC(=O)[C@H](Cc1ccc(O)cc1)NC(=O)[C@@H]1CCCC[C@H]1C(=O)O` showed an Activity of 1.1 nM/s.

`CNC(=O)[C@H](Cc1ccccc1)NC(=O)[C@H](CCC(=O)O)NC(=O)[C@H](Cc1ccccc1)NC(=O)[C@H](Cc1ccc(O)cc1)NC(=O)[C@H](CC(N)=O)NC(C)=O` (HELM PEPTIDE1{[ac].N.Y.F.E.F.[CN[*:1]]}$$$$V2.0) gave an Activity of 0.46 nM/s.

Work on `CNC(=O)[C@H](Cc1ccccc1)NC(=O)[C@H](CCC(=O)O)NC(=O)[C@H](Cc1ccccc1)NC(=O)[C@H](Cc1ccc(O)cc1)NC(=O)[C@@H]1CCCC[C@H]1C(=O)O` (HELM PEPTIDE1{[O=C(O)[C@@H]1CCCC[C@H]1C(=O)[*:2]].Y.F.E.F.[CN[*:1]]}$$$$V2.0) yielded an Activity of 0.17 nM/s.

In the case of `CNC(=O)[C@H](Cc1c[nH]c2ccccc12)NC(=O)CNC(=O)[C@H](Cc1ccccc1)NC(=O)[C@H](Cc1ccc(O)cc1)NC(=O)[C@H](CC(=O)O)NC(C)=O`, the Activity was 1.7 nM/s.

`CNC(=O)[C@H](Cc1ccc(Cl)cc1)NC(=O)[C@H](CCC(=O)O)NC(=O)[C@H](Cc1ccccc1)NC(=O)[C@H](Cc1ccc(O)cc1)NC(=O)[C@H](CCC(=O)O)NC(C)=O` (HELM PEPTIDE1{[ac].E.Y.F.E.[O=C([C@H](Cc1ccc(Cl)cc1)N[*:1])[*:2]].[CN[*:1]]}$$$$V2.0) was tested, and the Activity was 0.26 nM/s.

`CNC(=O)[C@H](Cc1c[nH]c2cc(Cl)ccc12)NC(=O)[C@H](CCC(=O)O)NC(=O)[C@H](Cc1ccccc1)NC(=O)[C@H](Cc1ccc(O)cc1)NC(=O)[C@H](Cc1cccnc1)NC(C)=O` (Ac-[3Pal]YFE[Trp(6-Cl)]-NHMe) was tested, and the Activity was 1 nM/s.

Molecule `CNC(=O)[C@@H](Cc1c[nH]c2ccccc12)NC(=O)[C@H](CCC(=O)O)NC(=O)[C@H](Cc1ccccc1)NC(=O)[C@H](Cc1ccc(O)cc1)NC(=O)[C@H](CC(=O)O)NC(C)=O` has an Activity of 0.28 nM/s.

Molecule `CNC(=O)[C@H](Cc1ccccc1)NC(=O)[C@H](CCC(=O)O)NC(=O)[C@H](Cc1ccccc1)NC(=O)[C@H](Cc1ccc(O)cc1)NC(=O)[C@H]1CCCC[C@@H]1C(=O)O` (HELM PEPTIDE1{[O=C(O)[C@H]1CCCC[C@@H]1C(=O)[*:2]].Y.F.E.F.[CN[*:1]]}$$$$V2.0) has an Activity of 5.2 nM/s.

In the case of `CNC(=O)[C@H](Cc1c[nH]c2ccccc12)NC(=O)[C@H](CCC(=O)O)NC(=O)[C@H](Cc1ccccc1)NC(=O)[C@H](Cc1ccc(O)cc1)NC(=O)[C@@H]1CCC[C@H]1C(=O)O` (HELM PEPTIDE1{[O=C(O)[C@@H]1CCC[C@H]1C(=O)[*:2]].Y.F.E.W.[CN[*:1]]}$$$$V2.0), the Activity was 5.4 nM/s.

`CNC(=O)[C@H](Cc1c[nH]c2ccccc12)NC(=O)[C@H](CCC(=O)O)NC(=O)[C@H](Cc1ccccc1)NC(=O)[C@H](Cc1ccc(O)cc1)NC(=O)[C@H](CC(N)=O)NC(C)=O` (HELM PEPTIDE1{[ac].N.Y.F.E.W.[CN[*:1]]}$$$$V2.0) showed an Activity of 2.8 nM/s.

With `CNC(=O)[C@@H](Cc1c[nH]c2ccccc12)NC(=O)[C@H](CCC(=O)O)NC(=O)[C@H](Cc1ccccc1)NC(=O)[C@H](Cc1ccc(O)cc1)NC(=O)[C@H]1CCCC[C@@H]1C(=O)O` the Activity was 0.51 nM/s.

`CNC(=O)[C@H](Cc1ccc(Cl)c(Cl)c1)NC(=O)[C@H](CCC(=O)O)NC(=O)[C@H](Cc1ccccc1)NC(=O)[C@H](Cc1ccc(O)cc1)NC(=O)[C@H](CC(=O)O)NC(C)=O` (HELM PEPTIDE1{[ac].D.Y.F.E.[O=C([C@H](Cc1ccc(Cl)c(Cl)c1)N[*:1])[*:2]].[CN[*:1]]}$$$$V2.0) was tested, and the Activity was 2.1 nM/s.

Work on `CNC(=O)[C@H](Cc1c[nH]c2ccccc12)NC(=O)[C@H](CCC(=O)O)NC(=O)[C@H](Cc1ccccc1)NC(=O)[C@H](Cc1ccc(O)cc1)NC(=O)[C@H]1CCC[C@@H]1C(=O)O` (HELM PEPTIDE1{[O=C(O)[C@H]1CCC[C@@H]1C(=O)[*:2]].Y.F.E.W.[CN[*:1]]}$$$$V2.0) yielded an Activity of 0.84 nM/s.

Molecule `CNC(=O)[C@@H](Cc1c[nH]c2ccccc12)NC(=O)CNC(=O)[C@H](Cc1ccccc1)NC(=O)[C@H](Cc1ccc(O)cc1)NC(=O)[C@H](CC(=O)O)NC(C)=O` has an Activity of 0.09 nM/s.

Work on `CNC(=O)[C@H](Cc1c[nH]c2ccccc12)NC(=O)[C@H](CCC(=O)O)NC(=O)[C@H](Cc1ccccc1)NC(=O)[C@H](Cc1ccc(O)cc1)NC(=O)[C@H](CCC(=O)O)NC(C)=O` yielded an Activity of 2.5 nM/s.

In the case of `CNC(=O)[C@H](Cc1ccccc1)NC(=O)[C@H](CCC(=O)O)NC(=O)[C@H](Cc1ccccc1)NC(=O)[C@H](Cc1ccc(O)cc1)NC(=O)c1ccccc1[N+](=O)[O-]` (HELM PEPTIDE1{[O=C(c1ccccc1[N+](=O)[O-])[*:2]].Y.F.E.F.[CN[*:1]]}$$$$V2.0), the Activity was 4.6 nM/s.

In the case of `CNC(=O)[C@H](Cc1c[nH]c2cc(Cl)ccc12)NC(=O)[C@H](CCC(=O)O)NC(=O)[C@H](Cc1ccccc1)NC(=O)[C@H](Cc1ccc(O)cc1)NC(=O)[C@H](CC(=O)O)NC(C)=O` (HELM PEPTIDE1{[ac].D.Y.F.E.[O=C([C@H](Cc1c[nH]c2cc(Cl)ccc12)N[*:1])[*:2]].[CN[*:1]]}$$$$V2.0), the Activity was 6.7 nM/s.

`CNC(=O)[C@H](Cc1ccc(Cl)c(Cl)c1)NC(=O)CNC(=O)[C@H](Cc1ccccc1)NC(=O)[C@H](Cc1ccc(O)cc1)NC(=O)[C@H](CC(=O)O)NC(C)=O` (HELM PEPTIDE1{[ac].D.Y.F.G.[O=C([C@H](Cc1ccc(Cl)c(Cl)c1)N[*:1])[*:2]].[CN[*:1]]}$$$$V2.0) gave an Activity of 0.55 nM/s.

With `CNC(=O)[C@H](Cc1ccccc1)NC(=O)[C@H](CCC(=O)O)NC(=O)[C@H](Cc1ccccc1)NC(=O)[C@H](Cc1ccc(O)cc1)NC(=O)CCC(=O)O` (HELM PEPTIDE1{[O=C(O)CCC(=O)[*:2]].Y.F.E.F.[CN[*:1]]}$$$$V2.0) the Activity was 0.25 nM/s.

In the case of `CNC(=O)[C@H](Cc1c[nH]c2ccccc12)NC(=O)[C@H](CCC(=O)O)NC(=O)[C@H](Cc1ccccc1)NC(=O)[C@H](Cc1ccc(O)cc1)NC(=O)[C@H](CC(=O)O)NC(C)=O`, the Activity was 6.2 nM/s.

With `CNC(=O)[C@H](Cc1c[nH]c2ccccc12)NC(=O)[C@H](CCC(=O)O)NC(=O)[C@H](Cc1ccccc1)NC(=O)[C@H](Cc1ccc(O)cc1)NC(=O)[C@@H]1CCCC[C@@H]1C(=O)O` the Activity was 4.6 nM/s.

With `CNC(=O)[C@H](Cc1ccccc1)NC(=O)[C@H](CCC(=O)O)NC(=O)[C@H](Cc1ccccc1)NC(=O)[C@H](Cc1ccc(O)cc1)NC(=O)[C@H]1CCC[C@@H]1C(=O)O` (HELM PEPTIDE1{[O=C(O)[C@H]1CCC[C@@H]1C(=O)[*:2]].Y.F.E.F.[CN[*:1]]}$$$$V2.0) the Activity was 0.24 nM/s.

`CNC(=O)[C@H](Cc1c[nH]c2cc(Cl)ccc12)NC(=O)[C@H](CCC(=O)O)NC(=O)[C@H](Cc1ccccc1)NC(=O)[C@H](Cc1ccc(O)cc1)NC(=O)[C@H](CCC(=O)O)NC(C)=O` (HELM PEPTIDE1{[ac].E.Y.F.E.[O=C([C@H](Cc1c[nH]c2cc(Cl)ccc12)N[*:1])[*:2]].[CN[*:1]]}$$$$V2.0) was tested, and the Activity was 3.3 nM/s.

`CNC(=O)[C@H](Cc1c[nH]c2ccccc12)NC(=O)[C@H](CCC(=O)O)NC(=O)[C@H](Cc1ccccc1)NC(=O)[C@H](Cc1ccc(O)cc1)NC(=O)CCC(=O)O` (HELM PEPTIDE1{[O=C(O)CCC(=O)[*:2]].Y.F.E.W.[CN[*:1]]}$$$$V2.0) gave an Activity of 1.45 nM/s.

`CNC(=O)[C@H](Cc1c[nH]c2ccccc12)NC(=O)[C@H](CCC(=O)O)NC(=O)[C@H](Cc1ccccc1)NC(=O)[C@H](Cc1ccc(O)cc1)NC(=O)[C@H]1CCCC[C@@H]1C(=O)O` was tested, and the Activity was 10.9 nM/s.

In the case of `CNC(=O)[C@H](Cc1ccccc1)NC(=O)[C@H](CCC(=O)O)NC(=O)[C@H](Cc1ccccc1)NC(=O)[C@H](Cc1ccc(O)cc1)NC(=O)C1CCC1C(=O)O` (stereo not given in full) (HELM PEPTIDE1{[O=C(O)C1CCC1C(=O)[*:2]].Y.F.E.F.[CN[*:1]]}$$$$V2.0), the Activity was 1.9 nM/s.

`CNC(=O)[C@H](Cc1c[nH]c2ccccc12)NC(=O)[C@H](CCC(=O)O)NC(=O)[C@H](Cc1ccccc1)NC(=O)[C@H](Cc1ccc(O)cc1)NC(=O)c1ccccc1[N+](=O)[O-]` (HELM PEPTIDE1{[O=C(c1ccccc1[N+](=O)[O-])[*:2]].Y.F.E.W.[CN[*:1]]}$$$$V2.0) was tested, and the Activity was 3.3 nM/s.
